Tests used:
Assay type in all cases: functional
[1] = test system: MDA-MB-435; experiment: Cytotoxicity against human MDA-MB-435 cells assessed as cell growth at 10 uM after 48 hrs by SRB assay; conditions: MDA-MB-435, 48 h, read-out: Activity
In short: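 NCI single-dose screen at 10 µM. Cells were incubated 48 h and the end point was read by sulforhodamine B protein staining. Results are given as percent growth of treated cells relative to untreated controls. Growth of 32% or less was counted as active.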

[2] = test system: A549; experiment: Cytotoxicity against human A549 cells after 48 hrs by SRB assay; conditions: A549, 48 h
In short: (§1)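 Five-dose NCI-60 panel screen: cells grown in RPMI 1640 with 5% FBS and 2 mM L-glutamine, preincubated 24 h at 37 °C, 5% CO2. Five 10-fold dilutions, 0.01–100 µM, applied for 48 h. Fixed with cold TCA (10% final), stained with 0.4% SRB, absorbance read at 515 nm. GI50, TGI and LC50 were taken from log concentration versus % growth curves using time-zero plates.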

[3] = test system: EKVX; experiment: Cytotoxicity against human EKVX cells after 48 hrs by SRB assay; in short: as §1
[4] = test system: NCI-H522; experiment: Cytotoxicity against human NCI-H522 cells after 48 hrs by SRB assay; conditions: NCI-H522, 48 h; in short: as §1
[5] = test system: COLO 205; experiment: Cytotoxicity against human COLO205 cells after 48 hrs by SRB assay; conditions: COLO 205, 48 h; in short: as §1
[6] = test system: HCC 2998; experiment: Cytotoxicity against human HCC2998 cells after 48 hrs by SRB assay; conditions: HCC 2998, 48 h; in short: as §1
[7] = test system: HT-29; experiment: Cytotoxicity against human HT-29 cells after 48 hrs by SRB assay; conditions: HT-29, 48 h; in short: as §1
[8] = test system: SW-620; experiment: Cytotoxicity against human SW620 cells after 48 hrs by SRB assay; conditions: SW-620, 48 h
In short: (§2)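 Cells were grown in RPMI 1640 with 5% FBS and 2 mM L-glutamine, then held 24 h at 37 °C and 5% CO2 before dosing. TCA-fixed time-zero plates were kept. Compound was dissolved in DMSO and given at five 10-fold dilutions for 48 h. Cells were fixed with cold TCA (10% final), stained with 0.4% SRB and read at 515 nm. GI50, TGI and LC50 came from Ti/Tz/control growth formulas.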

[9] = test system: SF-295; experiment: Cytotoxicity against human SF295 cells after 48 hrs by SRB assay; conditions: SF-295, 48 h; in short: as §1
[10] = test system: SF-539; experiment: Cytotoxicity against human SF539 cells after 48 hrs by SRB assay; conditions: SF-539, 48 h; in short: as §1
[11] = test system: SNB-19; experiment: Cytotoxicity against human SNB19 cells after 48 hrs by SRB assay; conditions: SNB-19, 48 h; in short: as §2
[12] = test system: SNB-75; experiment: Cytotoxicity against human SNB75 cells after 48 hrs by SRB assay; conditions: SNB-75, 48 h; in short: as §2
[13] = test system: SK-MEL-28; experiment: Cytotoxicity against human SK-MEL-28 cells after 48 hrs by SRB assay; conditions: SK-MEL-28, 48 h; in short: as §1
[14] = test system: IGROV-1; experiment: Cytotoxicity against human IGROV1 cells after 48 hrs by SRB assay; conditions: IGROV-1, 48 h; in short: as §1
[15] = test system: OVCAR-3; experiment: Cytotoxicity against human OVCAR3 cells after 48 hrs by SRB assay; conditions: OVCAR-3, 48 h; in short: as §1
[16] = test system: NCI/ADR-RES; experiment: Cytotoxicity against human NCI/ADR-RES cells after 48 hrs by SRB assay; in short: as §1
[17] = test system: TK-10; experiment: Cytotoxicity against human TK10 cells after 48 hrs by SRB assay; conditions: TK-10, 48 h; in short: as §2
[18] = test system: MCF7; experiment: Cytotoxicity against human MCF7 cells after 48 hrs by SRB assay; conditions: MCF7, 48 h; in short: as §1
[19] = test system: Hs-578T; experiment: Cytotoxicity against human Hs578T cells after 48 hrs by SRB assay; in short: as §1
[20] = test system: BT-549; experiment: Cytotoxicity against human BT549 cells after 48 hrs by SRB assay; conditions: BT-549, 48 h; in short: as §1
[21] = read-out: LC50 (the source's name)
[22] = read-out: pLC50 (the source's name) (converted)

Question: Nc1cc(Br)c(-c2nnc(CCC(=O)c3nc4ccccc4[nH]3)o2)c(Br)c1 was tested. Which growth at 10 µM [1] did it give?
Answer: 5.71%

Question: And the GI50 [2]?
Answer: 27.5 µM

Question: What about the CC50 [2, 21] of the same compound?
Answer: > 100 µM

Question: What about the TGI ([2]; read-out: TGI) of the same compound?
Answer: > 100 µM

Question: And the CC50 [2, 22]?
Answer: > 100 µM

Question: And the TGI ([2]; read-out: pTGI)?
Answer: > 100 µM

Question: What about the GI50 [3] of the same compound?
Answer: 22.9 µM

Question: What about the CC50 [3, 21] of the same compound?
Answer: > 100 µM

Question: What about the TGI ([3]; read-out: TGI) of the same compound?
Answer: > 100 µM

Question: And the CC50 [3, 22]?
Answer: > 100 µM

Question: And the TGI ([3]; read-out: pTGI)?
Answer: > 100 µM

Question: What about the GI50 [4] of the same compound?
Answer: 2.88 µM

Question: And the CC50 [4, 21]?
Answer: > 100 µM

Question: And the TGI ([4]; read-out: TGI)?
Answer: 16.9 µM

Question: What about the CC50 [4, 22] of the same compound?
Answer: > 100 µM

Question: And the TGI ([4]; read-out: pTGI (converted))?
Answer: 17 µM

Question: And the GI50 [5]?
Answer: 11.7 µM

Question: What about the CC50 [5, 21] of the same compound?
Answer: 80.1 µM

Question: What about the TGI ([5]; read-out: TGI) of the same compound?
Answer: 30.8 µM

Question: And the CC50 [5, 22]?
Answer: 79.4 µM

Question: What about the TGI ([5]; read-out: pTGI (converted)) of the same compound?
Answer: 30.9 µM

Question: What about the GI50 [6] of the same compound?
Answer: 11 µM

Question: What about the CC50 [6, 21] of the same compound?
Answer: > 100 µM

Question: What about the TGI ([6]; read-out: TGI) of the same compound?
Answer: 42.5 µM

Question: And the CC50 [6, 22]?
Answer: > 100 µM

Question: What about the TGI ([6]; read-out: pTGI (converted)) of the same compound?
Answer: 42.7 µM

Question: And the GI50 [7]?
Answer: 19.1 µM

Question: What about the CC50 [7, 21] of the same compound?
Answer: > 100 µM

Question: What about the TGI ([7]; read-out: TGI) of the same compound?
Answer: 83.5 µM

Question: And the CC50 [7, 22]?
Answer: > 100 µM

Question: What about the TGI ([7]; read-out: pTGI (converted)) of the same compound?
Answer: 83.2 µM

Question: And the GI50 [8]?
Answer: 3.31 µM

Question: What about the CC50 [8, 21] of the same compound?
Answer: > 100 µM

Question: And the TGI ([8]; read-out: TGI)?
Answer: > 100 µM

Question: What about the CC50 [8, 22] of the same compound?
Answer: > 100 µM

Question: What about the TGI ([8]; read-out: pTGI) of the same compound?
Answer: > 100 µM

Question: What about the GI50 [9] of the same compound?
Answer: 9.77 µM

Question: What about the CC50 [9, 21] of the same compound?
Answer: > 100 µM

Question: And the TGI ([9]; read-out: TGI)?
Answer: 35.6 µM

Question: What about the CC50 [9, 22] of the same compound?
Answer: > 100 µM

Question: What about the TGI ([9]; read-out: pTGI (converted)) of the same compound?
Answer: 35.5 µM

Question: And the GI50 [10]?
Answer: 17.4 µM

Question: What about the CC50 [10, 21] of the same compound?
Answer: > 100 µM

Question: What about the TGI ([10]; read-out: TGI) of the same compound?
Answer: 60.8 µM

Question: And the CC50 [10, 22]?
Answer: > 100 µM

Question: What about the TGI ([10]; read-out: pTGI (converted)) of the same compound?
Answer: 60.3 µM

Question: What about the GI50 [11] of the same compound?
Answer: 20 µM

Question: And the CC50 [11, 21]?
Answer: > 100 µM

Question: What about the TGI ([11]; read-out: TGI) of the same compound?
Answer: > 100 µM

Question: What about the CC50 [11, 22] of the same compound?
Answer: > 100 µM

Question: What about the TGI ([11]; read-out: pTGI) of the same compound?
Answer: > 100 µM

Question: And the GI50 [12]?
Answer: 2.95 µM

Question: And the CC50 [12, 21]?
Answer: > 100 µM

Question: What about the TGI ([12]; read-out: TGI) of the same compound?
Answer: 20.5 µM

Question: And the CC50 [12, 22]?
Answer: > 100 µM

Question: What about the TGI ([12]; read-out: pTGI (converted)) of the same compound?
Answer: 20.4 µM

Question: And the GI50 [13]?
Answer: 6.31 µM

Question: What about the CC50 [13, 21] of the same compound?
Answer: > 100 µM

Question: What about the TGI ([13]; read-out: TGI) of the same compound?
Answer: 79 µM

Question: What about the CC50 [13, 22] of the same compound?
Answer: > 100 µM

Question: And the TGI ([13]; read-out: pTGI (converted))?
Answer: 79.4 µM

Question: What about the GI50 [14] of the same compound?
Answer: 5.89 µM

Question: And the LC50 ([14]; read-out: LC50)?
Answer: > 100 µM

Question: What about the TGI ([14]; read-out: TGI) of the same compound?
Answer: 62.7 µM

Question: And the LC50 ([14]; read-out: pLC50 (converted))?
Answer: > 100 µM

Question: And the TGI ([14]; read-out: pTGI (converted))?
Answer: 63.1 µM

Question: And the GI50 [15]?
Answer: 2.63 µM

Question: What about the LC50 ([15]; read-out: LC50) of the same compound?
Answer: > 100 µM

Question: And the TGI ([15]; read-out: TGI)?
Answer: 6.98 µM

Question: And the LC50 ([15]; read-out: pLC50 (converted))?
Answer: > 100 µM

Question: And the TGI ([15]; read-out: pTGI (converted))?
Answer: 6.92 µM

Question: And the GI50 [16]?
Answer: 22.4 µM

Question: What about the CC50 [16, 21] of the same compound?
Answer: > 100 µM

Question: What about the TGI ([16]; read-out: TGI) of the same compound?
Answer: > 100 µM

Question: What about the CC50 [16, 22] of the same compound?
Answer: > 100 µM

Question: And the TGI ([16]; read-out: pTGI)?
Answer: > 100 µM

Question: And the GI50 [17]?
Answer: 36.3 µM

Question: What about the LC50 ([17]; read-out: LC50) of the same compound?
Answer: > 100 µM

Question: What about the TGI ([17]; read-out: TGI) of the same compound?
Answer: > 100 µM

Question: What about the LC50 ([17]; read-out: pLC50 (converted)) of the same compound?
Answer: > 100 µM

Question: And the TGI ([17]; read-out: pTGI)?
Answer: > 100 µM

Question: And the GI50 [18]?
Answer: 3.09 µM

Question: And the CC50 [18, 21]?
Answer: > 100 µM

Question: And the TGI ([18]; read-out: TGI)?
Answer: > 100 µM

Question: And the CC50 [18, 22]?
Answer: > 100 µM

Question: What about the TGI ([18]; read-out: pTGI) of the same compound?
Answer: > 100 µM

Question: What about the GI50 [19] of the same compound?
Answer: 3.72 µM

Question: What about the CC50 [19, 21] of the same compound?
Answer: > 100 µM

Question: And the TGI ([19]; read-out: TGI)?
Answer: 31.7 µM

Question: And the CC50 [19, 22]?
Answer: > 100 µM

Question: And the TGI ([19]; read-out: pTGI (converted))?
Answer: 31.6 µM

Question: What about the GI50 [20] of the same compound?
Answer: 6.76 µM

Question: What about the CC50 [20, 21] of the same compound?
Answer: > 100 µM

Question: What about the TGI ([20]; read-out: TGI) of the same compound?
Answer: > 100 µM

Question: And the CC50 [20, 22]?
Answer: > 100 µM

Question: And the TGI ([20]; read-out: pTGI)?
Answer: > 100 µM

— ChEMBL document CHEMBL2157987, “Benzimidazole bearing oxadiazole and triazolo-thiadiazoles nucleus: design and synthesis as anticancer agents” (2012)
